According to ChEMBL document CHEMBL1134357, “Heterobifunctional ligands: practical chemoenzymatic synthesis of a cell adhesive glycopeptide that interacts with both selectins and integrins” (J Med Chem, 2001):

Tests used:
[1] = Association constant of compound against selectin E was determined
Summary of the method: (§1)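 SPR (IAsys): recombinant soluble human E-, P- or L-selectin is coupled to a BS3-activated aminosilane cuvette and the surface blocked with BSA. Binding is run in 10 mM PBS, 1 mM CaCl2, pH 7.2, at 25 °C. Ligand solution (0.01 mL into 0.2 mL total) is monitored for 20 min, and kinetic and equilibrium constants are derived from the binding curves.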

[2] = Association constant of compound against selectin P was determined; summary of the method: as §1
[3] = Association constant of compound against selectin L was determined; summary of the method: as §1
[4] = Dissociation constant of compound against selectin E was determined; summary of the method: as §1
[5] = target: T1, L-selectin (Homo sapiens) (UniProt P14151); assay: Binding affinity of compound against selectin L was determined; summary of the method: as §1
T1 sequence (whole entry): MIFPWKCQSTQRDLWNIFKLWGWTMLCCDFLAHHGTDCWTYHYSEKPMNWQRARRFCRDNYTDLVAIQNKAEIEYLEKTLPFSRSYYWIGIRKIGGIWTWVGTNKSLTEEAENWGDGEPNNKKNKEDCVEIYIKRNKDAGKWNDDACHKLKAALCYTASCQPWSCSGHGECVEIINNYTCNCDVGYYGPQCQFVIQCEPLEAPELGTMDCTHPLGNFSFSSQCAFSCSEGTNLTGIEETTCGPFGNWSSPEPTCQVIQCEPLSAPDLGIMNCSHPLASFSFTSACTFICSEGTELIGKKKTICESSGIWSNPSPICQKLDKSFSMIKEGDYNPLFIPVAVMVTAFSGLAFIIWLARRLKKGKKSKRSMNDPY

[6] = Dissociation constant of compound against selectin L was determined; summary of the method: as §1
[7] = target: T2, P-selectin (Homo sapiens) (UniProt P16109); assay: Binding affinity of compound against selectin P was determined; summary of the method: as §1
T2 sequence (whole entry): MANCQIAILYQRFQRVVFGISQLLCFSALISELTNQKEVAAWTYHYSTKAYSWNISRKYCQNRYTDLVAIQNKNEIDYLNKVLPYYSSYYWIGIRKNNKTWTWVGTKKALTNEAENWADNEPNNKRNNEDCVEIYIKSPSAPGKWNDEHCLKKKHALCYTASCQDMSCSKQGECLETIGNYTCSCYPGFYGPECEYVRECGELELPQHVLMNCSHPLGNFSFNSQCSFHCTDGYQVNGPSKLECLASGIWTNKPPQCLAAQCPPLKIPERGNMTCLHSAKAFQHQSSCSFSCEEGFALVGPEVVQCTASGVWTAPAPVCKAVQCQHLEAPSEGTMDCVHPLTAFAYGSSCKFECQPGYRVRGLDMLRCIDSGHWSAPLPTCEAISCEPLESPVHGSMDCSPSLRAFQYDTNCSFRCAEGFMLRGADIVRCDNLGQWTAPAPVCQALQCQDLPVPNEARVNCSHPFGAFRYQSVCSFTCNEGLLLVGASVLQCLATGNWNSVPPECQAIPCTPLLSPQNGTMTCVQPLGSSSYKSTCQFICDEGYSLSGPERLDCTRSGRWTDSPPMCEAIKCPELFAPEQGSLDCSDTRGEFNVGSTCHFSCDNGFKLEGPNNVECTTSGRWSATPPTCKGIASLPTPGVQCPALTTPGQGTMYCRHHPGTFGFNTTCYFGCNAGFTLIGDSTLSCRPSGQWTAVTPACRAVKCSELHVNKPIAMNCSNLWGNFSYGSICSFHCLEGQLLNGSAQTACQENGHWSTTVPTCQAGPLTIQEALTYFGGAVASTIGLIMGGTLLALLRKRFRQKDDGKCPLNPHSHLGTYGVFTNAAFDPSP

[8] = Dissociation constant of compound against selectin P was determined; summary of the method: as §1
[9] = target: T3, E-selectin (Homo sapiens) (UniProt P16581); assay: Binding affinity of compound against selectin E was determined; summary of the method: as §1
T3 sequence (whole entry): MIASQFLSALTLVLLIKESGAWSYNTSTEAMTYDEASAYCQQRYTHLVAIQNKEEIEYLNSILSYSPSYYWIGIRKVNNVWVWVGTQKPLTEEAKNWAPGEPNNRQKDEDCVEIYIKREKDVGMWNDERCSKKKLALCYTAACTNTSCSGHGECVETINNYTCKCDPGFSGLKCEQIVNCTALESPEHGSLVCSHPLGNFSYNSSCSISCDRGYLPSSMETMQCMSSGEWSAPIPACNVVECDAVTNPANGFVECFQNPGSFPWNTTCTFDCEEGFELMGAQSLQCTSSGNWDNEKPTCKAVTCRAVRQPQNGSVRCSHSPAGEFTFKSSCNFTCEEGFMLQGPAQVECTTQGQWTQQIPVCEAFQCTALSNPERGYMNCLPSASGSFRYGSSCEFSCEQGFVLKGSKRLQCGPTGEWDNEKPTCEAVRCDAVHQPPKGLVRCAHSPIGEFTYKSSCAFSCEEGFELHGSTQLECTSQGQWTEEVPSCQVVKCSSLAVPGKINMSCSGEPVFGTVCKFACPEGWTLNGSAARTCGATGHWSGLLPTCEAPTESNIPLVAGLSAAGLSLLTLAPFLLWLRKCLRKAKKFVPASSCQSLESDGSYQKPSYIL

| Structure (SMILES) | K ass [1] [M⁻¹ s⁻¹] | K ass [2] [M⁻¹ s⁻¹] | K ass [3] [M⁻¹ s⁻¹] | K diss [4] [s⁻¹] | Ka [5] [M⁻¹] | K diss [6] [s⁻¹] | Ka [7] [M⁻¹] | K diss [8] [s⁻¹] | Ka [9] [M⁻¹] |
| --- | --- | --- | --- | --- | --- | --- | --- | --- | --- |
| NC(N)=NCCC[C@H](N)C(=O)NCC(=O)N[C@@H](CC(=O)O)C(=O)N[C@@H](CO)C(=O)O | 4 | 89.1 | 4.1 |  |  |  |  |  |  |
| N=C(N)NCCC[C@H](N)C(=O)NCC(=O)N[C@@H](CC(=O)O)C(=O)N[C@@H](CO)C(=O)O |  |  |  | 0.00066 | 5400 | 0.00077 | 97000 | 0.00092 | 6100 |
| CC(=O)N[C@H]1[C@H]([C@H](O)[C@H](O)CO)O[C@@](O[C@H]2[C@@H](O)[C@@H](CO)O[C@@H](O[C@@H]([C@H](O[C@@H]3O[C@@H](C)[C@@H](O)[C@@H](O)[C@@H]3O)[C@H](C=O)NC(C)=O)[C@H](O)CO)[C@@H]2O)(C(=O)O)C[C@@H]1O [SIALYL LEWIS X] | 21.1 | 229.6 | 312.7 | 0.0017 | 870 | 0.36 | 880000 | 0.00026 | 12000 |
